Test results as given in ChEMBL document CHEMBL1124106, “Synthesis of diethylenetriaminepentaacetic acid conjugated inulin and utility for cellular uptake of liposomes” (J Med Chem, 1988).
Several values for one entry are separate records, joined by “and”; a condition that tells them apart may be missing. Equal entries are not always repeated.

Assays:
Mus musculus [1] = test: Biodistribution in mice lung, after 1 hr of intravenous administration of 1-2 ug of compound (entrapped in bovine brain sphingomyelin/ cholesterol multilamellar vehicles); format: ADME, organism-based; conditions: in vivo
Procedure, shortened: (§1)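 BALB/c mice (about 25 g), 3–5 per group, given 50–100 μL tail-vein injection of 111In-labeled conjugate entrapped in SM/CH (2:1 mol/mol) multilamellar vesicles, approx. 100 000 cpm; dose 1–2 μg phospholipid/g body weight. Killed by cervical dislocation at set times; blood, cumulative excretion and rinsed, blotted, weighed tissues γ-counted, blood background subtracted. Result is % injected dose ± SD.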

Mus musculus [2] = test: Biodistribution in mice heart, after 24 hr of intravenous administration of 1-2 ug of compound (entrapped in bovine brain sphingomyelin/ cholesterol multilamellar vehicles); format: ADME, organism-based; conditions: in vivo; procedure, shortened: as §1
Mus musculus [3] = test: Biodistribution of compound in mice liver after 21 hr of intravenous injection; format: ADME, organism-based; conditions: in vivo
Procedure, shortened: (§2)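 BALB/c mice (about 25 g), n = 4. Free ¹¹¹In- or ⁶⁷Ga-labeled compound (50–100 μL, about 100 000 cpm) was injected into a tail vein. Mice were held in separate cages and killed by cervical dislocation, with blood and cumulative excreta collected. Tissues were rinsed, blotted, weighed and γ-counted, with blood background subtracted (blood volume 8.0%). Values are % injected dose ± SD.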

Mus musculus [4] = test: Biodistribution in mice intestine, after 48 hr of intravenous administration of 1-2 ug of compound (entrapped in bovine brain sphingomyelin/ cholesterol multilamellar vehicles); format: ADME, organism-based; conditions: in vivo; procedure, shortened: as §1
Mus musculus [5] = test: Biodistribution of compound in mice leg muscle after 21 hr of intravenous injection; format: ADME, organism-based, Muscle tissue; conditions: in vivo; procedure, shortened: as §2
Mus musculus [6] = test: Biodistribution of compound in mice kidneys after 21 hr of intravenous injection; format: ADME, organism-based, Kidney; conditions: in vivo; procedure, shortened: as §2
Mus musculus [7] = test: Biodistribution in mice lung, after 12 hr of intravenous administration of 1-2 ug ofcompound (entrapped in bovine brain sphingomyelin/ cholesterol multilamellar vehicles); format: ADME, organism-based; conditions: in vivo; procedure, shortened: as §1
Mus musculus [8] = test: Biodistribution of compound in mice liver after 1 hr of intravenous injection; format: ADME, organism-based; conditions: in vivo; procedure, shortened: as §2
Mus musculus [9] = test: Biodistribution in mice skin, after 48 hr of intravenous administration of 1-2 ug ofcompound (entrapped in bovine brain sphingomyelin/ cholesterol multilamellar vehicles); format: ADME, organism-based, Zone of skin; conditions: in vivo; procedure, shortened: as §1
Mus musculus [10] = test: Biodistribution of compound in mice leg muscle after 0.17 hr of intravenous injection; format: ADME, organism-based, Muscle tissue; conditions: in vivo; procedure, shortened: as §2
Mus musculus [11] = test: Biodistribution of compound in mice blood after 21 hr of intravenous injection; format: ADME, organism-based; conditions: in vivo; procedure, shortened: as §2
[12] = Biodistribution in mice excretion, after 12 hr of intravenous administration of 1-2 ug of compound (entrapped in bovine brain sphingomyelin/ cholesterol multilamellar vehicles); format: ADME, organism-based; conditions: mouse, excretion (excreta, not specified further), read-out: ID; procedure, shortened: as §1
[13] = Biodistribution in mice excretion, after 24 hr of intravenous administration of 1-2 ug of ofcompound (entrapped in bovine brain sphingomyelin/ cholesterol multilamellar vehicles); format: ADME, organism-based; conditions: mouse, excretion (excreta, not specified further), read-out: ID; procedure, shortened: as §1
Mus musculus [14] = test: Biodistribution in mice kidneys, after 12 hr of intravenous administration of 1-2 ug of compound (entrapped in bovine brain sphingomyelin/ cholesterol multilamellar vehicles); format: ADME, organism-based, Kidney; conditions: in vivo; procedure, shortened: as §1
Mus musculus [15] = test: Biodistribution of compound in mice skin after 1 hr of intravenous injection; format: ADME, organism-based, Zone of skin; conditions: in vivo; procedure, shortened: as §2
Mus musculus [16] = test: Biodistribution in mice carcass, after 24 hr of intravenous administration of 1-2 ug ofcompound (entrapped in bovine brain sphingomyelin/ cholesterol multilamellar vehicles); format: ADME, organism-based; conditions: in vivo; procedure, shortened: as §1
Mus musculus [17] = test: Biodistribution in mice intestine, after 24 hr of intravenous administration of 1-2 ug of compound (entrapped in bovine brain sphingomyelin/ cholesterol multilamellar vehicles); format: ADME, organism-based; conditions: in vivo; procedure, shortened: as §1
Mus musculus [18] = test: Biodistribution in mice liver, after 1 hr of intravenous administration of 1-2 ug of compound (entrapped in bovine brain sphingomyelin/ cholesterol multilamellar vehicles); format: ADME, organism-based; conditions: in vivo; procedure, shortened: as §1
[19] = Biodistribution in mice excretion, after 48 hr of intravenous administration of 1-2 ug of compound (entrapped in bovine brain sphingomyelin/ cholesterol multilamellar vehicles) at; format: ADME, organism-based; conditions: mouse, excretion (excreta, not specified further), read-out: ID; procedure, shortened: as §1
Mus musculus [20] = test: Biodistribution of compound in mice spleen after 21 hr of intravenous injection; format: ADME, organism-based; conditions: in vivo; procedure, shortened: as §2
Mus musculus [21] = test: Biodistribution in mice lung, after 48 hr of intravenous administration of 1-2 ug of compound (entrapped in bovine brain sphingomyelin/ cholesterol multilamellar vehicles); format: ADME, organism-based; conditions: in vivo; procedure, shortened: as §1
Mus musculus [22] = test: Biodistribution in mice leg muscle, after 48 hr of intravenous administration of compound (entrapped in bovine brain sphingomyelin/ cholesterol multilamellar vehicles); format: ADME, organism-based, Muscle tissue; conditions: in vivo; procedure, shortened: as §1
Mus musculus [23] = test: Biodistribution of compound in mice liver after 0.17 hr of intravenous injection; format: ADME, organism-based; conditions: in vivo; procedure, shortened: as §2
Mus musculus [24] = test: Biodistribution of compound in mice carcass after 21 hr of intravenous injection; format: ADME, organism-based; conditions: in vivo; procedure, shortened: as §2
Mus musculus [25] = test: Biodistribution of compound in mice spleen after 1 hr of intravenous injection; format: ADME, organism-based; conditions: in vivo; procedure, shortened: as §2
Mus musculus [26] = test: Biodistribution in mice heart, after 1 hr of intravenous administration of 1-2 ug of compound (entrapped in bovine brain sphingomyelin/ cholesterol multilamellar vehicles); format: ADME, organism-based; conditions: in vivo; procedure, shortened: as §1
Mus musculus [27] = test: Biodistribution of compound in mice intestine after 0.17 hr of intravenous injection; format: ADME, organism-based; conditions: in vivo; procedure, shortened: as §2
Mus musculus [28] = test: Biodistribution in mice carcass, after 1 hr of intravenous administration of 1-2 ug ofcompound (entrapped in bovine brain sphingomyelin/ cholesterol multilamellar vehicles); format: ADME, organism-based; conditions: in vivo; procedure, shortened: as §1
Mus musculus [29] = test: Biodistribution in mice brain, after 12 hr of intravenous administration of 1-2 ug of compound (entrapped in bovine brain sphingomyelin/ cholesterol multilamellar vehicles); format: ADME, organism-based; conditions: in vivo; procedure, shortened: as §1
Mus musculus [30] = test: Biodistribution in mice stomach, after 12 hr of intravenous administration of 1-2 ug of compound (entrapped in bovine brain sphingomyelin/ cholesterol multilamellar vehicles); format: ADME, organism-based; conditions: in vivo
Procedure, shortened: (§3)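 BALB/c mice (about 25 g), groups of 2–5. Compound ¹¹¹In-loaded into SM/CH (2:1, mol/mol) multilamellar vesicles, given as a single tail-vein injection. Lipid dose was 1–2 μg phospholipid/g body weight, in 50–100 μL carrying about 100 000 cpm. Mice were killed by cervical dislocation. Organs were rinsed, blotted, weighed and γ-counted, with blood background subtracted. Values are % injected dose ± SD.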

Mus musculus [31] = test: Biodistribution in mice fat, after 24 hr of intravenous administration of 1-2 ug of compound (entrapped in bovine brain sphingomyelin/ cholesterol multilamellar vehicles); format: ADME, organism-based; conditions: in vivo; procedure, shortened: as §1
Mus musculus [32] = test: Biodistribution in mice tail, after 12 hr of intravenous administration of 1-2 ug of compound (entrapped in bovine brain sphingomyelin/ cholesterol multilamellar vehicles); format: ADME, organism-based; conditions: in vivo; procedure, shortened: as §3
Mus musculus [33] = test: Biodistribution in mice brain, after 1 hr of intravenous administrating 1-2 ug of compound (entrapped in bovine brain sphingomyelin/ cholesterol multilamellar vehicles); format: ADME, organism-based; conditions: in vivo; procedure, shortened: as §1
Mus musculus [34] = test: Biodistribution of compound in mice skin after 0.17 hr of intravenous injection; format: ADME, organism-based, Zone of skin; conditions: in vivo; procedure, shortened: as §2
Mus musculus [35] = test: Biodistribution in mice leg muscle, after 12 hr of intravenous administration of 1-2 ug of compound (entrapped in bovine brain sphingomyelin/ cholesterol multilamellar vehicles); format: ADME, organism-based, Muscle tissue; conditions: in vivo; procedure, shortened: as §1
Mus musculus [36] = test: Biodistribution in mice skin, after 1 hr of intravenous administration of 1-2 ug of compound (entrapped in bovine brain sphingomyelin/ cholesterol multilamellar vehicles); format: ADME, organism-based, Zone of skin; conditions: in vivo; procedure, shortened: as §1
Mus musculus [37] = test: (§4) Biodistribution of compound in mice excretion after 0.17 hr of intravenous injection; format: ADME, organism-based; conditions: in vivo, 0.17 h; procedure, shortened: as §2
[38] = as §4; format: ADME, organism-based; conditions: mouse, excretion (excreta, not specified further), read-out: ID; procedure, shortened: as §2
Mus musculus [39] = test: Biodistribution in mice blood, after 12 hr of intravenous administration of 1-2 ug of compound (entrapped in bovine brain sphingomyelin/ cholesterol multilamellar vehicles); format: ADME, organism-based; conditions: in vivo; procedure, shortened: as §1
Mus musculus [40] = test: Biodistribution of compound in mice carcass after 0.17 hr of intravenous injection; format: ADME, organism-based; conditions: in vivo; procedure, shortened: as §2

## NCCNC(=O)CN(CCN(CCN(CC(=O)O)CC(=O)O)CC(=O)O)CC(=O)O
Mus musculus [1]
  ID: 0.4%
Mus musculus [2]
  ID: 0%
Mus musculus [3]
  ID: 0.4% and 2.1%
Mus musculus [4]
  ID: 0.6%
Mus musculus [5]
  ID: 0.2% and 0.3%
Mus musculus [6]
  ID: 0.8% and 0.9%
Mus musculus [7]
  ID: 0.1%
Mus musculus [8]
  ID: 0.3% and 1.4%
Mus musculus [9]
  ID: 2.8%
Mus musculus [10]
  ID: 3.2% and 3.1%
Mus musculus [11]
  ID: 1% and 0.7%
[12]
  dose excreted at 12 h: 0%
[13]
  dose excreted at 24 h: 0%
Mus musculus [14]
  ID: 0.4%
Mus musculus [15]
  ID: 5.8% and 7.7%
Mus musculus [16]
  ID: 2.1%
Mus musculus [17]
  ID: 0.8%
Mus musculus [18]
  ID: 55.1%
[19]
  dose excreted at 48 h: 0%
Mus musculus [20]
  ID: 0.1%
Mus musculus [21]
  ID: 0.2%
Mus musculus [22]
  ID: 0.3%
Mus musculus [23]
  ID: 0.6% and 1.3%
Mus musculus [24]
  ID: 0.8% and 3%
Mus musculus [25]
  ID: 0.1% and 0%
Mus musculus [26]
  ID: 0%
Mus musculus [27]
  ID: 2.2% and 2.4%
Mus musculus [28]
  ID: 4%
Mus musculus [29]
  ID: 0%
Mus musculus [30]
  ID: 0.2%
Mus musculus [31]
  ID: 0.4%
Mus musculus [32]
  ID: 2.7%
Mus musculus [33]
  ID: 0%
Mus musculus [34]
  ID: 15.6% and 15.1%
Mus musculus [35]
  ID: 0.4%
Mus musculus [36]
  ID: 1.6%
Mus musculus [37]
  ID: 3.2%
[38]
  dose excreted at 0.17 h: 3.6%
Mus musculus [39]
  ID: 0.5%
Mus musculus [40]
  ID: 14.2% and 19.3%
